Experiment [1] can be described thus: Antioxidant activity assessed as superoxide radical scavenging activity at 30 uM by cyclic voltammetric analysis. It counts as functional. A digest of the protocol:
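Cyclic voltammetry was run at room temperature with a three-electrode cell in DMSO, with compound at 30 µM final. Scavenging (%) was calculated as [(Ipc blank − Ipc aox)/Ipc blank] × 100 from the cathodic peak current without and with compound. Three replicates; significance was set at p < 0.05.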

Experiment [2] in a line: Antioxidant activity assessed as inhibition of AAPH-induced peroxyl radical formation at 0.3 to 2 uM preincubated for 15 mins followed by AAPH addition measured every 1 min for 120 mins by ORAC-FL assay relative to trolox. It counts as functional. Put shortly:
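Fluorescein (70 nM final) and compound (0.3–2 µM, in methanol) were mixed in 75 mM sodium phosphate pH 7.4 and pre-incubated 15 min at 37 °C. AAPH (18 mM final) was then added. Fluorescence (ex 485, em 528 nm) was read every minute for 120 min. Net AUC was taken after subtracting a methanol blank and expressed relative to trolox. Triplicates, at least three independent assays.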

Experiment [3] is described as follows: Antioxidant activity assessed as hydroxyl radical scavenging activity at 4 mM after 5 mins by ESR spectrometric analysis. It counts as functional. Put shortly:
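Hydroxyl radicals came from a non-catalytic Fenton-type system: DMF, NaOH (3 mM), DMPO spin trap (30 mM final) and 30% H2O2, with compound at 4 mM final. The DMPO-OH adduct was read by X-band ESR (9.7 GHz) at room temperature 5 min after mixing. A control without antioxidant was included. Values are given as % scavenging.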

For experiment [4], the system named is Radical scavenging activity. The experiment can be described thus: Antioxidant activity assessed as DPPH radical scavenging activity at 1 mM after 5 mins by ESR spectrometric analysis. It counts as functional. Put shortly:
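Reaction mixtures held DPPH and test compound, each at 1.0 mM, both made up in acetonitrile. A control lacked compound. ESR signal was recorded 5 min after mixing at 9.81 GHz with 20 mW microwave power, 0.95 G modulation amplitude and 59 db receiver gain. Values are given as % DPPH scavenging.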
Background: Loss of DPPH colour is used to gauge radical scavenging.

Experiment [5] can be described thus: Antioxidant activity assessed as inhibition of AAPH-induced peroxyl radical formation by ORAC-FL assay relative to trolox. It counts as functional. Put shortly: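 Peroxyl scavenging in 75 mM sodium phosphate buffer pH 7.4 with fluorescein (70 nM final), using test compounds in methanol from 0.3 to 2 units. The mix was pre-incubated 15 min at 37 °C, then AAPH (18 mM final) was added. Fluorescence (ex 485, em 528 nm) was read every 1 min for 120 min. Net AUC was taken against a methanol blank and expressed relative to trolox standards. Triplicates, ≥3 independent runs.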

Experiment [6] concerns Radical scavenging activity. The experiment can be described thus: Antioxidant activity assessed as DPPH radical scavenging activity measured at 5 mins by ESR spectrometric analysis.

Consider `Cc1cccc2cc(-c3cc(O)cc(O)c3)c(=O)oc12`, for which the Activity in experiment [1] was 22.6%; in experiment [3], 75%; in experiment [4], 11.2%. Further, in experiment [2], the fold change (FC) came to 5.5.
As to `Cc1ccc2oc(=O)c(-c3cccc(O)c3)cc2c1`, the Activity worked out at 17.5% in experiment [1], 5.2% in experiment [3] and 3.4% in experiment [4]. Besides, the fold change (FC) in experiment [2] came to 6.7.
For `Oc1cc(O)c2c(c1)OC(c1ccc(O)c(O)c1)C(O)C2` (stereo not given), the fold change (FC) in experiment [5] came to 6.76. Further, the Activity in experiment [6] was found to be 44.5%.
On the same counts, the results for `O=c1c(O)c(-c2ccc(O)c(O)c2)oc2cc(O)cc(O)c12` are 7.28 and 20%.
`Cc1ccc(-c2cc3cccc(O)c3oc2=O)cc1`: the values for the Activity in experiment [1], in experiment [3] and in experiment [4] were 17.4%, 16% and 28.6%, respectively. Also, the fold change (FC) in experiment [2] was found to be 6.3.
For the compound `Cc1ccc2oc(=O)c(-c3ccc(O)cc3)cc2c1`, the Activity came to 17.4% in experiment [1], 100% in experiment [3] and 27.7% in experiment [4]. The fold change (FC) in experiment [2] stood at 6.1.
Taken in the same sequence, the figures for `Cc1cccc2cc(-c3ccc(O)c(O)c3)c(=O)oc12` were 77.3%, 100%, 66.7% and 5.7.
For the compound `Cc1ccc2oc(=O)c(-c3ccccc3O)cc2c1`, the Activity in experiment [1] stood at 25%; in experiment [3], 100%; in experiment [4] it was 10.6%. Also, the fold change (FC) in experiment [2] was found to be 8.4.
As to `Cc1cccc2cc(-c3cc(O)c(O)c(O)c3)c(=O)oc12`, the results for the Activity in experiment [1], in experiment [3] and in experiment [4] were 76.5%, 100% and 100%, respectively. For the same compound, the fold change (FC) in experiment [2] worked out at 5.3.
For the compound `O=c1oc2c(O)cccc2cc1-c1ccc(O)cc1`, the Activity was determined as 71.5% in experiment [1], 100% in experiment [3] and 65.9% in experiment [4]. For the same compound, the fold change (FC) in experiment [2] was 13.5.
For the compound `Cc1ccc2oc(=O)c(-c3ccc(O)c(O)c3)cc2c1`, the Activity in experiment [1] turned out to be 28.9%; in experiment [3], 6.05%; in experiment [4], 28.3%. The fold change (FC) in experiment [2] turned out to be 5.3.

For the origin of these results see ChEMBL document CHEMBL2396589, “Remarkable antioxidant properties of a series of hydroxy-3-arylcoumarins” (Bioorg Med Chem, 2013).
